Tests used:
[1] = system: MCF7; test: Antiproliferative activity against human MCF7 cells assessed as inhibition of cell growth at 1 uM incubated for 48 hrs by MTT assay; format: functional
Summary of the method: (§1)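 Positive-control reference measured alongside the single-concentration screen: cells seeded at 4 × 10⁴ per well, adhered overnight, exposed 48 h to doxorubicin at 1 μM. MTT (2.5 mg mL⁻¹) added for 4 h, formazan dissolved in DMSO, absorbance at 570 nm; percent growth inhibition relative to untreated cells.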

[2] = system: MDA-MB-231; test: Antiproliferative activity against human MDA-MB-231 cells assessed as inhibition of cell growth incubated for 48 hrs by MTT assay; format: functional, cell-based; conditions: MDA-MB-231, 48 h
[3] = system: ZR-75-1; test: Antiproliferative activity against human ZR-75-1 cells assessed as inhibition of cell growth at 1 uM incubated for 48 hrs by MTT assay; format: functional; summary of the method: as §1
[4] = system: ZR-75-1; test: Antiproliferative activity against human ZR-75-1 cells assessed as inhibition of cell growth incubated for 48 hrs by MTT assay; format: functional, cell-based; conditions: ZR-75-1, 48 h
[5] = system: MDA-MB-231; test: Antiproliferative activity against human MDA-MB-231 cells assessed as inhibition of cell growth at 1 uM incubated for 48 hrs by MTT assay; format: functional; summary of the method: as §1
[6] = system: MCF7; test: Antiproliferative activity against human MCF7 cells assessed as inhibition of cell growth incubated for 48 hrs by MTT assay; format: functional, cell-based; conditions: MCF7, 48 h
Summary of the method: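 MCF-7 exposed 48 h to 0.625, 1.25, 2.5, 5, 10, 20 and 40 μM. MTT (2.5 mg mL⁻¹) added for 4 h, medium removed, formazan solubilized in DMSO, absorbance at 570 nm; percent growth inhibition calculated and IC50 derived.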

[7] = system: MCF7; test: Antiproliferative activity against human MCF7 cells assessed as inhibition of cell growth at 10 uM incubated for 48 hrs by MTT assay; format: functional
Summary of the method: (§2)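 Single-concentration screen: cells (ATCC; 37 °C, 5% CO₂) seeded at 4 × 10⁴ per well, adhered overnight, then treated 48 h at 10 μM. Medium removed, MTT (2.5 mg mL⁻¹) added for 4 h, formazan dissolved in DMSO, absorbance read at 570 nm; percent inhibition versus untreated cells.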

[8] = system: ZR-75-1; test: Antiproliferative activity against human ZR-75-1 cells assessed as inhibition of cell growth at 10 uM incubated for 48 hrs by MTT assay; format: functional; summary of the method: as §2
[9] = system: MDA-MB-231; test: Antiproliferative activity against human MDA-MB-231 cells assessed as inhibition of cell growth at 10 uM incubated for 48 hrs by MTT assay; format: functional; summary of the method: as §2

SMILES	inhibition at 1 µM [1] [%]	IC50 [2] [µM]	inhibition at 1 µM [3] [%]	IC50 [4] [µM]	inhibition at 1 µM [5] [%]	IC50 [6] [µM]	inhibition at 10 µM [7] [%]	inhibition at 10 µM [8] [%]	inhibition at 10 µM [9] [%]
COc1cccc2c1C(=O)c1c(O)c3c(c(O)c1C2=O)C[C@@](O)(C(=O)CO)C[C@@H]3O[C@H]1C[C@H](N)[C@H](O)[C@H](C)O1 [DOXORUBICIN]	45.5	1.7	45.5	1.2	37.9				
COc1cc(-n2cnc(-c3cccc(N)c3)n2)cc(OC)c1OC		21		71		5.7	57.6	12.1	22.7
COc1cc(-n2cnc(-c3cccc(C(F)(F)F)c3)n2)cc(OC)c1OC		94		98		11	48.6	2.39	5.77
c1cc2c(cc1-c1ncn(-c3ccc4c(c3)OCO4)n1)OCO2							8.99		17.1
COc1cc(-n2cnc(-c3cccc4ccccc34)n2)cc(OC)c1OC							13.4		22.6
COc1ccc(-c2ncn(-c3cc(OC)c(OC)c(OC)c3)n2)cc1OC							28.9		23.5
COc1ccc(-c2ncn(-c3cc(OC)c(OC)c(OC)c3)n2)cn1							35.9	4.95	5.25
COc1cc(-n2cnc(-c3ccc(F)cc3)n2)cc(OC)c1OC							20.2		23.1
COc1cc(-n2cnc(-c3ccc4c(c3)OCO4)n2)cc(OC)c1OC							21.2		17.9
COc1ccc(-c2ncn(-c3ccccc3)n2)cc1							0.853	0	0
COc1ccc(-n2cnc(-c3cccc(C(F)(F)F)c3)n2)cc1OC							18.4		12.8
